Experimental data reported in ChEMBL document CHEMBL1156071, “Novel L-xylose derivatives as selective sodium-dependent glucose cotransporter 2 (SGLT2) inhibitors for the treatment of type 2 diabetes” (J Med Chem, 2009).

Experiments:
[1] = target: T1, Sodium/glucose cotransporter 2 (Mus musculus, UniProt Q923I7); assay: Inhibition of mouse SGLT2-mediated [14C]alpha-methylglucopyranoside uptake by cell based assay
T1 sequence (Q923I7 whole entry): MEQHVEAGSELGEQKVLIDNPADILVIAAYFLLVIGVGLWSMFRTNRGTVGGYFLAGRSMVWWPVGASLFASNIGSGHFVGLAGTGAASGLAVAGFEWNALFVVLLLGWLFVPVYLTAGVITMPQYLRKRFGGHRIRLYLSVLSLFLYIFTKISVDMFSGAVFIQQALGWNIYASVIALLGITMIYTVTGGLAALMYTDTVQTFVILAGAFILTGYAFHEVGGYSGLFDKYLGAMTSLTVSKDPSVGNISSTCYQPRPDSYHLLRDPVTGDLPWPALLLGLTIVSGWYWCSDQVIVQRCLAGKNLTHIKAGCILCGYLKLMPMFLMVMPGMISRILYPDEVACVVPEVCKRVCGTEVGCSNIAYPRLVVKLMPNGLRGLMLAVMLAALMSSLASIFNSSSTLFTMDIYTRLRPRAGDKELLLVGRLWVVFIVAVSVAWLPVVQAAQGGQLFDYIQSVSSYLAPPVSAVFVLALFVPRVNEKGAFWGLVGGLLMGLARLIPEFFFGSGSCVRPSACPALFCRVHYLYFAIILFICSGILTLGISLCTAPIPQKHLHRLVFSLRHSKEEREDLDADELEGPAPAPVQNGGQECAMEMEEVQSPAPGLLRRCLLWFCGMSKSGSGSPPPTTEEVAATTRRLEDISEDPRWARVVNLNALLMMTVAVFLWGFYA

[2] = target: T2, Sodium/glucose cotransporter 2 (Homo sapiens, UniProt P31639); assay: Inhibition of human SGLT2 expressed in HEK293 cells assessed as inhibition of [14C]alpha-methylglucopyranoside uptake; assay type: cell-based
T2 sequence (P31639 whole entry): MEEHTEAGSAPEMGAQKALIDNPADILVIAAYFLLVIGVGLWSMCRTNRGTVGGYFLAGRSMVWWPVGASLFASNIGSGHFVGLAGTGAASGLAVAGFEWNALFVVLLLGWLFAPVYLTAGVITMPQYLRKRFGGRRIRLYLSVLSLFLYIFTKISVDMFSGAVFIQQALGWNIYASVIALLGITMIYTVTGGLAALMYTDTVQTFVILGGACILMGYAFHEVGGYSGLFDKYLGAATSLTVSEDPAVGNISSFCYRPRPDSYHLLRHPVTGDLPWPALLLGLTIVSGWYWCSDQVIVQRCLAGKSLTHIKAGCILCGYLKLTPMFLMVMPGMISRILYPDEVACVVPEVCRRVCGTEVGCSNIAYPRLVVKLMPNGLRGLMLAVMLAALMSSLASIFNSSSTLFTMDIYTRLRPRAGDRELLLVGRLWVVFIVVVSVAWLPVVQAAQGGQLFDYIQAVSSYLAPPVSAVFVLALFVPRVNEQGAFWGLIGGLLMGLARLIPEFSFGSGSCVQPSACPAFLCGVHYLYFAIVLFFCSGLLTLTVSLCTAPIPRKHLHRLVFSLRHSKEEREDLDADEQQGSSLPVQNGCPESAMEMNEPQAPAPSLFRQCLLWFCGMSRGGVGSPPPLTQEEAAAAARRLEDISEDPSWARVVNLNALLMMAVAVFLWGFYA
Outline: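 Cells stably expressing human SGLT2 were used to measure sodium-coupled uptake of [14C]α-methylglucopyranoside, a metabolically stable SGLT-specific glucose analogue. Uptake was measured across increasing compound concentrations, and IC50 was derived from the inhibition of uptake.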

Row | Compound | IC50 [1] [nM] | IC50 [2] [nM]
1 | COC1O[C@@H](c2ccc(Cl)c(Cc3ccc(Oc4nccs4)cc3)c2)[C@H](O)[C@@H](O)[C@@H]1O (mixture of isomers) | 60 | 150
2 | CCOc1ccc(Cc2cc([C@@H]3OC(OCC)[C@@H](O)[C@H](O)[C@H]3O)ccc2Cl)cc1 (mixture of isomers) | 19 | 58
3 | COC1O[C@@H](c2ccc(Cl)c(Cc3ccc(O[C@H]4CCN(C)C4)cc3)c2)[C@H](O)[C@@H](O)[C@@H]1O (mixture of isomers) | 92 | 170
4 | CCOc1ccc(Cc2cc([C@@H]3OC(O)[C@@H](O)[C@H](O)[C@H]3O)ccc2Cl)cc1 (mixture of isomers) | 100 | 280
5 | COC1O[C@@H](c2ccc(Cl)c(Cc3ccc(OCCO)cc3)c2)[C@H](O)[C@@H](O)[C@@H]1O (mixture of isomers) | 9.5 | 36
6 | CCOc1ccc(-c2cccc([C@@H]3OC(OC)[C@@H](O)[C@H](O)[C@H]3O)c2)cc1 (mixture of isomers) | 1900 | 4600
7 | COCCOc1ccc(Cc2cc([C@@H]3OC(OC)[C@@H](O)[C@H](O)[C@H]3O)ccc2Cl)cc1 (mixture of isomers) | 16 | 45
8 | CCOc1ccc(Cc2cccc([C@@H]3OC(OC)[C@@H](O)[C@H](O)[C@H]3O)c2)cc1 (mixture of isomers) | 220 | 1100

Further compounds by falling IC50 [1], results first:

Row | IC50 [1] [nM] | IC50 [2] [nM] | Compound
9 | 9200 | > 30000 | CCOc1ccc(Cc2cc([C@H]3OC(OC)[C@H](O)[C@@H](O)[C@@H]3O)ccc2Cl)cc1 (stereo partly drawn)
10 | 2200 | 3600 | CCOc1ccc(Cc2cc([C@@H]3OC(OCCN(C)C)[C@@H](O)[C@H](O)[C@H]3O)ccc2Cl)cc1 (mixture of isomers)
11 | 1900 | 2400 | CCOc1ccc(Oc2cc([C@@H]3OC(OC)[C@@H](O)[C@H](O)[C@H]3O)ccc2Cl)cc1 (mixture of isomers)
12 | 330 | 620 | CCOc1ccc(Cc2cc([C@@H]3OC(OCc4ccccc4)[C@@H](O)[C@H](O)[C@H]3O)ccc2Cl)cc1 (mixture of isomers)
13 | 220 | 600 | CCOc1ccc(Cc2cc([C@@H]3OC(OC)[C@H](F)[C@H](O)[C@H]3O)ccc2Cl)cc1 (mixture of isomers)
14 | 8 | 32 | COC1O[C@@H](c2ccc(Cl)c(Cc3ccc(O)cc3)c2)[C@H](O)[C@@H](O)[C@@H]1O (mixture of isomers)
